Screens as filed in PubChem BioAssay.
MC4R ag barr: agonists of human melanocortin 4 receptor (MC4R) beta-arrestin. P32245. U2OS MC4R beta-arrestin complementation, luminescence; percent of melanotan II response, DMSO zero. activation, % at 8.9 µM. hit rate 0.98% among 360,000. AID 540308;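 active means activation above a per-plate cutoff, the mean activation of sample wells on that plate plus 3 SD, cut at about 8% in these data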
Target sequence (P32245 whole entry, looked up): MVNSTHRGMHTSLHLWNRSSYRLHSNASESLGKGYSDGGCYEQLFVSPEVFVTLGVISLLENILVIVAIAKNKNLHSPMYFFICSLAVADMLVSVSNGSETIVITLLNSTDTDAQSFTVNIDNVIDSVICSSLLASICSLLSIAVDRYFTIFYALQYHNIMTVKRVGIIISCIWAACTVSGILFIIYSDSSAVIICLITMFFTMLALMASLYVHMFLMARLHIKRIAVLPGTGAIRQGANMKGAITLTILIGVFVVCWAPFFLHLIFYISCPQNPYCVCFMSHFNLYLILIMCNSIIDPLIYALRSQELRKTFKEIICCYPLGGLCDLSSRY
CHOP UPR activ: activators of apoptotic arm of unfolded protein response (CHOP); CHO-CHOP luciferase reporter, UPR activation, luminescence; percent of tunicamycin response over DMSO baseline; activation, % at 10 µM; hit rate 0.34% among 330,000; AID 449763;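 active means at 10 µM dose, activation of 40% or more, normalized to positive control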;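 further: 100% = tunicamycin at 10 µg/mL and 0% = DMSO alone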
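System: CHO CHOP reporter cells. Amount: 500 cells per well. Buffer or medium: F12 medium, 10% FBS. Compound dosing: one dose, 10 µM in 0.5% DMSO. Incubation: 6 h compound exposure at 37 °C after overnight seeding. Technique: Steady-Glo luciferase luminescence. Benchmarks: tunicamycin and DMSO controls.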
A1 inh: inhibitors of the anti-apoptotic protein A1, read as caspase activation. AID 2462. hit rate 0.066% among 330,000. caspase activation, % (concentration not given with the values). MEF A1-2A-BIM cells, Caspase-Glo 3/7 luminescence, 3 h; percent of clofoctol response, vehicle zero;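 active means over half of replicate activation scores above 10%, or exactly half above 10 with the replicate mean above 10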
UPR XBP1 act: activators of adaptive arm of unfolded protein response (XBP1). hit rate 0.33% among 330,000. activation, % at 20 µM. AID 463104. CHO-XBP1 luciferase reporter, IRE1-XBP1 UPR activation, luminescence; percent of tunicamycin response, DMSO as zero;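 active means versus positive control, 20 µM dose yields 30% or more activation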;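 further: 100% = tunicamycin at 10 µg/mL and 0% = DMSO only wells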
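Material: CHO-XBP1 cells stably carrying IRE1-XBP1-driven luciferase reporter | Medium: F12 with 10% serum | Compound dosing: 20 µM single concentration, DMSO 1% | Incubation: Overnight seeding at 37 °C, 6 h compound treatment at 37 °C | Detection: Steady-Glo luminescence read | Read-out basis: % activation of reporter signal versus tunicamycin and DMSO controls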
MC4R antagonist: human MC4R antagonism in cAMP assay; P32245; MC4R-expressing cells, MTII-stimulated cAMP, LANCE TR-FRET; inhibition, % at 6.5 µM; hit rate 0.48% among 360,000;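 active means inhibition above its plate's cutoff, the mean of tested wells on that plate plus 3 SD, cut at about 29% in these data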;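 further: 0% = Melanotan II alone and 100% = Melanotan II plus saturating MCL0020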
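System – human MC4R-expressing U2OS cells · Also added – Melanotan II · Dosing – one concentration, 6.5 µM nominal · Timing – 30-min compound, 1-h challenge, 1-h detection, room temperature · Measured by – Eu-cAMP/anti-cAMP TR-FRET, emission 671 nm · Replicates – singlicate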
MC4R barr conf: human MC4R beta-arrestin agonism confirmation; shares compounds with MC4R ag barr; U2OS MC4R beta-arrestin recruitment, luminescence; scaled DMSO 0%, Melanotan II 100%; activation, % at 8.9 µM; hit rate 31% among 2,400; AID 602192;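 active means mean activation across replicates above the hit cutoff set in the earlier primary screen, cut at about 8% in these data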
MOR DOR agonist: activates mu-delta opioid heterodimer, MC4R agonist counter-screen; AID 602194; U2OS PathHunter beta-arrestin, beta-gal luminescence; percent of deltorphin B response, DMSO zero; activation, % at 9.2 µM; shares compounds with MC4R ag barr; hit rate 5.8% among 2,400;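 active means mean activation across replicates exceeds the hit threshold derived in the earlier primary screen, cut at about 18% in these data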;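 further: 100% = deltorphin B at 0.9 µM final and 0% = DMSO alone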
The depositor's hits bear a star; x = not tested or not shown. The list is not random: actives were taken first. Their share in the collection is about 2%.

SMILES	MC4R ag barr	CHOP UPR activ	A1 inh	UPR XBP1 act	MC4R antagonist	MC4R barr conf	MOR DOR agonist
Cc1ccc(C)c(OCC(=O)Nc2nonc2NC(=O)COc2cc(C)ccc2C)c1	19.2*	-0.1	3.0	0.1	-10.4	7.0	6.7
C[C@@H]1C=CC(=O)O[C@@H]1c1ccc(Cl)cc1	x	5.1	0.0	1.1	x	x	x
COc1cccc(-c2cnc3c(c2)C(=O)N([C@H](C)CO)C[C@@H](C)[C@H](CN(C)C(=O)Nc2ccccc2F)O3)c1	-1.7	x	x	x	1.8	x	x
COc1ccc(C(C)=O)cc1COC(=O)c1ccc(OCc2c(C)noc2C)cc1	15.7*	3.1	-0.9	-0.2	0.8	9.2*	3.1
Clc1cccc2c1Sc1ccccc1CC2N1CCNCC1 (centres undefined)	2.1	1.4	0.2	10.8	1.3	x	x
O=C(CN1CCN(c2nc(-c3ccccc3)cs2)CC1)NNC(=O)c1ccc(Br)cc1	7.9	-0.5	-1.3	-3.0	5.5	x	x
Cc1nnc(SCc2nnc(-c3cccs3)o2)n1Cc1ccccc1	-3.6	0.8	-0.3	-0.3	11.4	x	x
O=[N+]([O-])c1ccc(S(=O)(=O)Nc2ccc(-c3ccccc3)cc2)cc1	14.6*	x	x	x	5.9	0.6	7.3
Cc1cccc(-c2cccc3nccn23)c1	-0.1	x	x	x	-9.0	x	x
O=C(CSc1ccccc1F)NC(=O)c1ccc(Cl)cc1	10.3*	-0.1	-0.6	-1.2	4.3	5.2	2.3
COC(=O)Cn1c(=NC(=O)c2ccc(Cl)s2)sc2cc(C)ccc21	-0.1	6.6	-0.2	1.9	3.0	x	x
Cc1nc(C)c(-c2ccc(SCC(=O)Nc3ccc(C)c(Cl)c3)nn2)s1	10.3*	4.3	-0.2	1.5	-0.9	2.7	6.3
CC(=O)C(c1ccccc1)C(c1ccccc1)C(C)[N+](=O)[O-] (centres undefined)	21.1*	-2.4	0.3	-3.9	15.0	-2.1	3.9
COc1ccc(C(NC(=O)C2CCN(CCOc3ccc(Cl)cc3Cl)CC2)c2ccccc2C)cn1 (centres undefined)	52.9*	x	x	x	2.8	34.8*	13.2
OC[C@@H]1CN(Cc2ccc(Cl)cc2)C[C@H](n2cnc3c(NCc4ccc(F)cc4)ncnc32)O1	-0.7	x	x	x	2.9	x	x
CC1(C(=O)NS(=O)(=O)Cc2ccccc2C(F)(F)F)CCN1C(=O)Cc1ccccc1 (centres undefined)	-1.3	x	x	x	4.6	x	x
CCCc1cc(-c2[nH]ncc2-c2ccc(C(=O)OCC)o2)c(O)cc1O	22.8*	-0.3	-0.1	-3.9	17.1	10.3*	6.5
CCOC(=O)c1c(C)[nH]c(C(=O)Cn2nnc(-c3ccc(Cl)cc3)n2)c1C	18.4*	-0.4	-0.3	-4.0	10.3	10.6*	4.6
CN(C)c1cccc(F)c1C(=O)NC(=O)Nc1ccc(Cl)cc1	-2.9	x	x	x	-18.1	x	x
NC(c1csc(Nc2ccc(C(=O)c3ccccc3)cc2)n1)C1CCCCC1 (centres undefined)	11.4*	x	x	x	4.0	23.4*	25.2*
CCCCN(C=O)c1c(CC)nc2ccc(C(=O)N3CCCCC3)cn12	-1.3	x	x	x	9.9	x	x
O=C(COC(=O)/C=C/c1ccccc1Cl)NCCNC(=O)COC(=O)/C=C/c1ccccc1Cl	12.2*	1.8	0.1	-2.2	3.5	1.4	3.5
O=C(NNc1nc2ccccc2s1)Nc1ccc(Cl)c(Cl)c1	16.1*	-1.2	1.1	-4.5	19.5	9.2*	9.6
CC(=O)Nc1cc(-c2ccccc2CN(C)C)cn2c(-c3ccc(C(C)=O)cc3)cnc12	2.4	x	x	x	5.4	x	x
COc1cc(CN2CCN(c3cccc(C)c3C)CC2)cc(Br)c1O	11.7*	0.4	1.8	-1.8	-16.9	0.4	6.5
SMILES	MC4R ag barr	CHOP UPR activ	A1 inh	UPR XBP1 act	MC4R antagonist	MC4R barr conf	MOR DOR agonist
O=C(Nc1ccccc1)Nc1nnc([C@@H]2C[C@H](O)[C@@H](CO)O2)s1	-2.8	x	x	x	-2.1	x	x
Cc1nc(-c2cccnc2)sc1C(=O)N/N=C/c1ccccc1Cl	10.5*	0.2	-0.1	-0.2	-6.7	-1.0	3.6
Cc1ccccc1CNc1ccc(C(CC(N)=O)NC(=O)c2ccc(Br)cc2)cc1[N+](=O)[O-] (centres undefined)	15.7*	0.0	0.0	-0.1	0.8	0.8	2.4
CCCNC(=O)Cn1nc(-c2ccccc2OC)ccc1=O	-1.6	x	x	x	12.8	x	x
CC(=O)N(Cc1c(C)nn(-c2ccccc2)c1Cl)c1ccc(Cl)cc1	-0.3	-0.9	0.7	-1.6	0.0	x	x
Cc1cccc(OCc2nnc(SCC(=O)Nc3sc(C)c(C)c3C#N)n2C)c1	16.6*	0.7	0.5	3.8	-1.6	1.9	5.8
NC(Cc1ccc(Cl)cc1)c1csc(Nc2ccc(C(=O)c3ccccc3)cc2)n1 (centres undefined)	11.6*	x	x	x	-6.8	17.7*	19.5*
CC(=O)NC(C)(c1ccccc1)c1nc(-c2cncnc2)cs1 (centres undefined)	-0.9	x	x	x	1.4	x	x
FC(F)(F)c1cccc(-c2ccc(/C=N/Nc3nncc(-c4ccccc4)n3)o2)c1	-1.7	1.0	0.3	4.7	1.6	x	x
NC(=O)CC(NC(=O)c1ccccc1)c1ccc(NCCc2ccc(Cl)cc2)c([N+](=O)[O-])c1 (centres undefined)	13.3*	-2.0	-0.3	-2.1	-2.2	2.9	1.0
C[C@]12c3[nH]c4ccc(Cl)cc4c3CCN1C(=O)[C@@H](CC(=O)NCc1ccco1)C[C@@H]2C(=O)N1CCCCC1	4.0	2.8	x	-1.7	15.8	x	x
C/C(=N\Nc1nc2ccccc2[nH]1)c1ccc2c(c1)OCO2	15.4*	5.8	-1.0	29.8	-3.0	5.2	5.5
CCN(CC)S(=O)(=O)c1ccc(-c2nnc(SCC(=O)Nc3ccc4c(c3)OCO4)o2)cc1	10.0*	-0.4	-0.8	-3.3	4.0	2.5	5.4
O=C(COC(=O)c1ccc2ccccc2c1)Nc1ncc(C(F)(F)F)cc1Cl	10.2*	0.7	0.4	-4.0	3.0	6.0	4.0
CCCCNC(=O)C1(C)CCCCN1C(=O)c1ccc(OC)c(C(F)(F)F)c1 (centres undefined)	-2.6	x	x	x	0.1	x	x
COc1cc2sc(-c3ccccc3OC)c(-c3ccc(OCCN4CCCCC4)cc3)c2cc1OC	0.0	6.9	0.5	23.8	5.6	x	x
Brc1ccc(-c2nn3c(-c4ccccn4)nnc3s2)o1	-1.4	3.1	0.2	2.4	10.4	x	x
Cc1cccc(Cn2cc3c(=O)n(Cc4cccc(F)c4)nc-3c3ccccc32)c1	16.7*	-0.2	-0.7	-2.5	24.0	-2.0	10.0
